Published values of several laboratories.
Protocols differ between the studies behind these lines.
Organism: Candida albicans
Read-out: microbial growth
Method: broth dilution

COc1ccc(-n2nc(C(=O)c3ccc(Nc4cnccn4)cc3)sc2=N)cc1  MIC (ATCC10231): 50 µg/mL
C/C(=N\C(=O)/N=C(\C)c1c(O)c2ccccc2oc1=O)c1c(O)c2ccccc2oc1=O  MIC (48 h): 31.2 µg/mL
N#CC(=C1C=CC(=NOC(=O)OCc2ccccc2)C=C1)c1ccccc1  MIC (ATCC10231; 48 h): 256 µg/mL
Cc1ccc(-c2cc(-c3ccc(OCc4ccccc4)cc3)nc3c(N=Nc4ccc(F)cc4)c(N)nn23)cc1  MIC (ATCC10231): 62.5 µg/mL
OC(Cn1cncn1)(Cn1cncn1)c1ccc(F)cc1F  MIC (SP3903; 48 h): 4 µM
N#CC(=C1C=CC(=NOC(=O)c2ccccc2)C=C1)c1ccccc1  MIC (ATCC10231; 48 h): 256 µg/mL
C[C@@H]1[C@H](O)[C@@H](C)/C=C/C=C/C=C/C=C/C=C/C=C/C=C/[C@H](O[C@@H]2O[C@H](C)[C@@H](O)[C@H](N)[C@@H]2O)C[C@@H]2O[C@](O)(C[C@@H](O)C[C@@H](O)[C@H](O)CC[C@@H](O)C[C@@H](O)CC(=O)O[C@H]1C)C[C@H](O)[C@H]2C(=O)O  MIC (17546; 48 h): < 0.25 µM
CC(=O)N1CCN(c2ccc(OCC3COC(Cn4ccnc4)(c4ccc(Cl)cc4Cl)O3)cc2)CC1 (centres unmarked)  MIC (48 h): 1.95 µg/mL
CC(=O)N1CCN(c2ccc(OCC3COC(Cn4ccnc4)(c4ccc(Cl)cc4Cl)O3)cc2)CC1 (centres unmarked)  MIC (14936; 48 h): 2 µM
C/C(=N\CCNCC/N=C(\C)c1c(O)c2ccccc2oc1=O)c1c(O)c2ccccc2oc1=O  MIC (48 h): 7.81 µg/mL
N=c1sc(C(=O)c2ccc(Nc3cnccn3)cc2)nn1-c1ccc([N+](=O)[O-])cc1  MIC (ATCC10231): 12.5 µg/mL
C[C@@H]1[C@H](O)[C@@H](C)/C=C/C=C/C=C/C=C/C=C/C=C/C=C/[C@H](O[C@@H]2O[C@H](C)[C@@H](O)[C@H](N)[C@@H]2O)C[C@@H]2O[C@](O)(C[C@@H](O)C[C@@H](O)[C@H](O)CC[C@@H](O)C[C@@H](O)CC(=O)O[C@H]1C)C[C@H](O)[C@H]2C(=O)O  MIC (ATCC10231; 48 h): 2 µg/mL
CC(C)c1ccc(/C=C2\N=C(SCC(=O)O)N(c3ccccc3)C2=O)cc1  MIC (ATCC10 ATCC10231): 21 µg/mL
COc1ccc(N2N=C(C(=O)c3ccc(Nc4cnccn4)cc3)SC2=C(C#N)C#N)cc1  MIC (ATCC10231): 12.5 µg/mL
CCn1c2ccccc2c2cc(CNC)ccc21  MIC (SN152; 24 h): 64 µg/mL
CC(=O)N1CCN(c2ccc(OCC3COC(Cn4ccnc4)(c4ccc(Cl)cc4Cl)O3)cc2)CC1 (centres unmarked)  MIC (ATCC10231): 1.95 µg/mL
C/C(=N\C1CCCCC1/N=C(\C)c1c(O)c2ccccc2oc1=O)c1c(O)c2ccccc2oc1=O (centres unmarked)  MIC (48 h): 31.2 µg/mL
COc1ccc(N2N=C(C(C)=O)SC2=C(C#N)C(=O)c2ccc(Nc3cnccn3)cc2)cc1  MIC (ATCC10231): 25 µg/mL
C#CCON=C1C=CC(=C(C#N)c2ccccc2)C=C1  MIC (ATCC10231; 48 h): 32 µg/mL
COc1ccc(N=Nc2c(N)nn3c(-c4ccc(Cl)cc4Cl)cc(-c4ccc(OCc5ccccc5)cc4)nc23)cc1  MIC (ATCC10231): 62.5 µg/mL
C/C(=N\N=C(/C)c1c(O)c2ccccc2oc1=O)c1c(O)c2ccccc2oc1=O  MIC (48 h): 125 µg/mL
OC(Cn1cncn1)(Cn1cncn1)c1ccc(F)cc1F  MIC (8; 24 h): 1 µg/mL
C[C@@H]1[C@H](O)[C@@H](C)/C=C/C=C/C=C/C=C/C=C/C=C/C=C/[C@H](O[C@@H]2O[C@H](C)[C@@H](O)[C@H](N)[C@@H]2O)C[C@@H]2O[C@](O)(C[C@@H](O)C[C@@H](O)[C@H](O)CC[C@@H](O)C[C@@H](O)CC(=O)O[C@H]1C)C[C@H](O)[C@H]2C(=O)O  MIC (ATCC90028; 48 h): 0.5 µg/mL
COc1ccc(N=Nc2c(N)nn3c(-c4ccc(C)cc4)cc(-c4ccc(OCc5ccccc5)cc4)nc23)cc1  MIC (ATCC10231): 62.5 µg/mL
N#CC(C#N)=C1SC(C(=O)c2ccc(Nc3cnccn3)cc2)=NN1c1ccc([N+](=O)[O-])cc1  MIC (ATCC10231): 12.5 µg/mL
CCCCCCCCCCCC(=O)ON=C1C=CC(=C(C#N)c2ccccc2)C=C1  MIC (ATCC10231; 48 h): 512 µg/mL
